In ChEMBL document CHEMBL1131568, “Intensely potent doxorubicin analogues: structure-activity relationship” (J Med Chem, 1998) one finds IC50 data, which are given here for ten molecules.

Structures are written as SMILES.

The term IC50 denotes the concentration that inhibits the measured activity by half. Higher therefore signals weaker potency in that assay.

Assay [1] has as its system CHO. Nature of the assay: Compound was tested for the drug concentration that inhibited cell growth by 50% compared to un treated control cultures of CHO /DOX cell line. The format is functional, cell-based. The note with it: Cricetulus griseus. The procedure, abridged:
(§1)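 Exponentially growing cells, seeded at 1.5×10^4 cells/mL in McCoy's 5A with 10% FCS, exposed to drug over 2×10^-5 to 2×10^-12 M for 6 days at 37 °C. Cells fixed in 10% formaldehyde, stained with 0.1% crystal violet, and counted by inverted phase-contrast microscopy. IC50 taken from dose-response curves of surviving fraction versus untreated controls; mean of duplicates.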

Assay [2] can be described thus: Compound was tested for the drug concentration that inhibited cell growth by 50% compared to un treated control cultures of CA 755 cells(murine carcinoma 755 cells). The format is functional, Mus musculus. The procedure, abridged: as §1
Assay [3] relates to CHO. The assay can be described thus: Drug concentration that inhibit cell growth by 50% compared to un treated control cultures of CHO cells (for 6 days at 37 degree Centigrade). Particulars: Cricetulus griseus, 144 h. It counts as functional, cell-based. The essentials: as §1
The species named for assay [4] is Mus musculus. Nature of the assay: Compound was tested for the drug concentration that inhibited cell growth by 50% compared to un treated control cultures of Panc 02 cells. Particulars: Panc02. The format is functional, cell-based. The essentials: as §1
Assay [5] in a line: Compound was tested for the drug concentration that inhibited cell growth by 50% compared to untreated control cultures of CA 755 cells(murine carcinoma 755 cells). The format is functional. Particulars: Mus musculus. The essentials: as §1
The species entered for assay [6] is Mus musculus. The assay can be described thus: Compound was tested for the drug concentration that inhibited cell growth by 50% compared to untreated control cultures of Panc 02 cells. The format is functional, cell-based. The note with it: Panc02. The essentials: as §1

On to `COc1cccc2c1C(=O)c1c(O)c3c(c(O)c1C2=O)CC(O)(C(=O)CO)CC3OC1CC(NCCC(C)(C)C(OC(C)=O)OC(C)=O)C(O)C(C)O1` (stereo not given), for which the half-inhibitory concentration (IC50) in the assay on CHO [1] amounted to 290 nM; in assay [2] it was 90 nM; in the assay on CHO [3] it was 120 nM; in the assay filed under Mus musculus [4] it was 95 nM.

As to `COc1cccc2c1C(=O)c1c(O)c3c(c(O)c1C2=O)CC(O)(C(=O)CO)CC3OC1CC(NCCCOCCC(OC(C)=O)OC(C)=O)C(O)C(C)O1` (stereo not given), the IC50 came out at 210 nM in the assay with CHO [1], 90 nM in assay [2], 100 nM in the assay with CHO [3] and 80 nM in the assay filed under Mus musculus [4].

In the case of `COc1cccc2c1C(=O)c1c(O)c3c(c(O)c1C2=O)CC(O)(C(=O)CO)CC3OC1CC(NCCCCCC(OC(C)=O)OC(C)=O)C(O)C(C)O1` (stereo not given), the IC50 in the assay with CHO [1] was 13 nM; in assay [2], 3.1 nM; with CHO [3], 26 nM; in the assay listed under Mus musculus [4], 14 nM.

With `COc1cccc2c1C(=O)c1c(O)c3c(c(O)c1C2=O)CC(O)(C(=O)CO)CC3OC1CC(N(C)CCCCC(OC(C)=O)OC(C)=O)C(O)C(C)O1` (stereo not given), the 50% inhibitory concentration (IC50) in the assay with CHO [1] turned out to be 185 nM; in assay [2], 130 nM; in the assay on CHO [3] it was 65 nM; in the assay filed under Mus musculus [4], 140 nM.

On to `COc1cccc2c1C(=O)c1c(O)c3c(c(O)c1C2=O)CC(O)(C(=O)CO)CC3OC1CC(NCCOCCC(OC(C)=O)OC(C)=O)C(O)C(C)O1` (stereo not given), for which the IC50 in the assay on CHO [1] came to 96 nM; in the assay on CHO [3] it was 55 nM; in the assay filed under Mus musculus [4], 60 nM.

As to `COc1cccc2c1C(=O)c1c(O)c3c(c(O)c1C2=O)CC(O)(C(=O)CO)CC3OC1CC(NCCCCCCCC(OC(C)=O)OC(C)=O)C(O)C(C)O1` (stereo not given), the IC50 came out at 170 nM in the assay with CHO [1], 14 nM in assay [2], 250 nM in the assay on CHO [3] and 110 nM in the assay filed under Mus musculus [4].

With `CCCCCNC1CC(OC2CC(O)(C(=O)CO)Cc3c(O)c4c(c(O)c32)C(=O)c2c(OC)cccc2C4=O)OC(C)C1O` (stereo not given), the concentration for half-maximal inhibition (IC50) in assay [2] came to 33 nM; in the assay filed under Mus musculus [4], 100 nM.

With `COc1cccc2c1C(=O)c1c(O)c3c(c(O)c1C2=O)CC(O)(C(=O)CO)CC3OC1CC(NCCCC(=O)O)C(O)C(C)O1` (stereo not given), the IC50 stood at 950 nM in the assay with CHO [1], 150 nM in assay [2], 203 nM in the assay with CHO [3] and 240 nM in the assay filed under Mus musculus [4].

`COc1cccc2c1C(=O)c1c(O)c3c(c(O)c1C2=O)CC(O)(C(=O)CO)CC3OC1CC(NCCCCCOC(C)=O)C(O)C(C)O1` (stereo not given): the half-inhibitory concentration (IC50) is 350 nM with CHO [1], 140 nM in assay [2], 83 nM with CHO [3] and 67 nM in the assay filed under Mus musculus [4].

As for `COc1cccc2c1C(=O)c1c(O)c3c(c(O)c1C2=O)C[C@@](O)(C(=O)CO)C[C@@H]3O[C@H]1C[C@H](N)[C@H](O)[C@H](C)O1` [DOXORUBICIN], the IC50 in assay [5] is 14 nM; in the assay listed under Mus musculus [6], 65 nM.
